Article PMC3215888 (Cancer Chemotherapy and Pharmacology, 2011)
“And” between values parts separate entries of the source, which are not always exact repeats. Equal values may be shown once. Read-outs that look alike come from different tables or passages of the source.

Assays:
[1] = tested on: SMS-KANR neuroblastoma cell line; assay: DIMSCAN in vitro testing, 96 h; format: cell-based; details: for IC50: Neuroblastoma cell, 96 h
[2] = tested on: LA–N-6 neuroblastoma cell line; assay: DIMSCAN in vitro testing, 96 h; format: cell-based; details: for IC50: Neuroblastoma cell, 96 h
Method in brief: (§1)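 Neuroblastoma and Ewing sarcoma lines, STR-verified and maintained as in the originators' reports. Exposed for 96 h to test compound (DMSO stock diluted in medium) at 1 nM–10 μM. Viable cells quantified by fluorescein diacetate fluorescence with DIMSCAN digital image microscopy. Absolute IC50 = concentration giving 50% growth inhibition vs controls. Relative IC50 = concentration giving 50% of the maximum inhibitory effect.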

[3] = tested on: Aurora kinase A mutation (T217D); details: cited from earlier work
[4] = tested on: solid tumor xenograft models; assay: Objective responses across the solid tumor xenograft panel; format: in vivo, mice; details: MTD 20.8 mg/kg
Method in brief: (§2)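 Female CB17 scid mice bearing subcutaneous tumors, 10 per group. Dosed by oral gavage twice daily, 5 days weekly for 6 weeks, at 20.8, 10.4, 5.2 or 2.6 mg/kg, in 10% 2-hydroxypropyl-β-cyclodextrin/1% sodium bicarbonate. Event = quadrupled tumor volume; EFS by Kaplan–Meier, exact log-rank test. Per-mouse scores PD/SD/PR (≥50% regression)/CR (<0.10 cm3)/MCR; group median reported. PR, CR and MCR count as objective responses.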

[5] = tested on: ALL-8 ALL T-cell xenograft; assay: ALL xenograft; format: in vivo, mice
Method in brief: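 Female NOD/scid mice inoculated intravenously with leukemia cells, 8 per group. Test compound suspended in 10% 2-hydroxypropyl-β-cyclodextrin/1% sodium bicarbonate in water. Given by oral gavage twice daily, 5 days weekly for 3 weeks, at 20.8, 10.4, 5.2 or 2.6 mg/kg. Blood %hCD45 of leukocytes tracked; event = hCD45 reaching 25%. EFS by Kaplan–Meier, exact log-rank vs controls. Median group response from individual scores.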

[6] = tested on: CHLA-140 neuroblastoma cell line; assay: DIMSCAN in vitro testing, 96 h; format: cell-based; details: for IC50: Neuroblastoma cell, 96 h
Method in brief: as §1

[7] = tested on: OS-1 Osteosarcoma xenograft; format: in vivo, mice
Method in brief: as §2

[8] = tested on: SK-N-BE(2) neuroblastoma cell line; assay: DIMSCAN in vitro testing, 96 h; format: cell-based; details: minimum T/C
Method in brief: as §1

[9] = tested on: PPTP in vivo xenograft models; assay: Objective responses by AURKA copy number; set-up: species or system mice; details: MTD
[10] = patients, 50 mg BID for 7 days; cited from earlier work
[11] = Plasma pharmacokinetics after a single oral dose, LC/MS/MS; format: in vivo, non-tumored scid mice; details: scid, mouse
[12] = tested on: NB-1643 Neuroblastoma xenograft; format: in vivo, mice
Method in brief: as §2

[13] = tested on: CHLA-25 Ewing sarcoma cell line; assay: DIMSCAN in vitro testing, 96 h; format: cell-based; details: for IC50: 96 h
Method in brief: as §1

[14] = tested on: CHLA-258 Ewing sarcoma cell line; assay: DIMSCAN in vitro testing, 96 h; format: cell-based; details: for IC50: 96 h
Method in brief: as §1

Ewing sarcoma cell lines = assay: DIMSCAN in vitro testing, 96 h, Ewing panel; format: cell-based
Method in brief: as §1

[15] = tested on: TC-71 Ewing sarcoma cell line; assay: DIMSCAN in vitro testing, 96 h; format: cell-based; details: for IC50: TC-71, 96 h
Method in brief: as §1

[16] = tested on: NB-1382 Neuroblastoma xenograft; format: in vivo, mice; details: 20.8 mg/kg
Method in brief: as §2

SMILES: COc1cc(Nc2ncc3c(n2)-c2ccc(Cl)cc2C(c2c(F)cccc2OC)=NC3)ccc1C(=O)O [MLN8237]
- IC50 ([1]; read-out: Absolute IC50): 26 nM
- IC50 ([1]; read-out: Relative IC50): 23 nM
- Ymin ([1]; SMS-KANR, minimum T/C): 11.4%
- Ymin ([2]; LA–N-6, minimum T/C): 32.1%
- IC50 ([2]; read-out: Absolute IC50): 54 nM
- IC50 ([2]; read-out: Relative IC50): 31 nM
- inhibition of Aurora kinase A T217D mutant [3]: impervious
- objective responses out of 9 models in the solid tumor panel [4]: 5
- EFS T/C ([5]; 2.6 mg/kg): 1.8
- EFS activity ([5]; 2.6 mg/kg): Low
- Estimate of median time to event ([5]; 2.6 mg/kg): 23.0 days
- Median group response ([5]; 2.6 mg/kg): PD2 (if the TGD value >1.5, the mouse was considered PD2)
- Response activity ([5]; 2.6 mg/kg): Int
- Median RTV/hCD45 at end of study ([5]; 2.6 mg/kg): >25%
- EFS T/C ([5]; 5.2 mg/kg): 2.5
- EFS activity ([5]; 5.2 mg/kg): Int
- Estimate of median time to event ([5]; 5.2 mg/kg): 31.6 days
- Response activity ([5]; 5.2 mg/kg): High
- Median RTV/hCD45 at end of study ([5]; 5.2 mg/kg): >25%
- EFS T/C ([5]; 10.4 mg/kg): >3.3
- EFS activity ([5]; 10.4 mg/kg): Int
- Response activity ([5]; 10.4 mg/kg): High
- Median RTV/hCD45 at end of study ([5]; 10.4 mg/kg): 6.2%
- EFS T/C ([5]; 20.8 mg/kg): >3.3
- EFS activity ([5]; 20.8 mg/kg): High
- Median group response ([5]; 20.8 mg/kg): MCR
- Response activity ([5]; 20.8 mg/kg): High
- Median RTV/hCD45 at end of study ([5]; 20.8 mg/kg): 0.2%
- Ymin ([6]; CHLA-140, minimum T/C): 29.4%
- IC50 ([6]; read-out: Absolute IC50): 26 nM
- IC50 ([6]; read-out: Relative IC50): 14 nM
- EFS T/C ([7]; 2.6 mg/kg): >1.5
- Median group response ([7]; 2.6 mg/kg): PD2 (if the TGD value >1.5, the mouse was considered PD2)
- Response activity ([7]; 2.6 mg/kg): Int
- Tumor volume T/C ([7]; 2.6 mg/kg): 0.75
- Median RTV/hCD45 at end of study ([7]; 2.6 mg/kg): 3.5
- EFS T/C ([7]; 5.2 mg/kg): >1.5
- Median group response ([7]; 5.2 mg/kg): PD2 (if the TGD value >1.5, the mouse was considered PD2)
- Response activity ([7]; 5.2 mg/kg): Int
- Tumor volume T/C ([7]; 5.2 mg/kg): 0.70
- Median RTV/hCD45 at end of study ([7]; 5.2 mg/kg): 3.4
- EFS T/C ([7]; 10.4 mg/kg): >1.5
- Median group response ([7]; 10.4 mg/kg): PD2 (if the TGD value >1.5, the mouse was considered PD2)
- Response activity ([7]; 10.4 mg/kg): Int
- Tumor volume T/C ([7]; 10.4 mg/kg): 0.56
- Median RTV/hCD45 at end of study ([7]; 10.4 mg/kg): 2.0
- EFS T/C ([7]; 20.8 mg/kg): >1.5
- Response activity ([7]; 20.8 mg/kg): Int
- Tumor volume T/C ([7]; 20.8 mg/kg): 0.45
- Median RTV/hCD45 at end of study ([7]; 20.8 mg/kg): 0.8
- Ymin [8]: 16.5%
- objective responses in tumors with decreased AURKA copy number [9]: 5/8
- objective responses in tumors with increased AURKA gene copy number [9]: 2/14 and 2
- average trough concentrations [10]: exceeded 1 μM
- concentration at 12 h ([11]; oral, 10 mg/kg): 1200 nM
- concentration at 12 h ([11]; oral, 10.4 mg/kg): 1200 nM
- AUC(0-t) ([11]; po, 10 mg/kg): 39 µM·h
- Cmax ([11]; po, 10 mg/kg, C max, single oral 10 mg/kg, mice): 15800 nM
- AUC(0-t) ([11]; po, 10.4 mg/kg): 60.3 µM·h
- Cmax ([11]; po, 10.4 mg/kg): 24800 nM
- Tmax ([11]; po, 10.4 mg/kg): 30 min
- AUC(0-t) ([11]; po, 20.8 mg/kg): 78.4 µM·h
- Tmax ([11]; po, 20.8 mg/kg): 30 min
- concentration at 12 h ([11]; po, 20.8 mg/kg): 1800 nM
- EFS T/C ([12]; 2.6 mg/kg): 1.2
- EFS activity ([12]; 2.6 mg/kg): Low
- Estimate of median time to event ([12]; 2.6 mg/kg): 20.3 days
- Median group response ([12]; 2.6 mg/kg): PD1 (if the TGD value ≤1.5, that mouse was considered PD1)
- Response activity ([12]; 2.6 mg/kg): Low
- Tumor volume T/C ([12]; 2.6 mg/kg): 1.01
- Median RTV/hCD45 at end of study ([12]; 2.6 mg/kg): >4
- EFS T/C ([12]; 5.2 mg/kg): >2.4
- EFS activity ([12]; 5.2 mg/kg): High
- Response activity ([12]; 5.2 mg/kg): High
- Tumor volume T/C ([12]; 5.2 mg/kg): 0.38
- Median RTV/hCD45 at end of study ([12]; 5.2 mg/kg): 0.4
- EFS T/C ([12]; 10.4 mg/kg): >2.4
- EFS activity ([12]; 10.4 mg/kg): High
- Median group response ([12]; 10.4 mg/kg): MCR
- Response activity ([12]; 10.4 mg/kg): High
- Tumor volume T/C ([12]; 10.4 mg/kg): 0.30
- Median RTV/hCD45 at end of study ([12]; 10.4 mg/kg): 0.0
- EFS T/C ([12]; 20.8 mg/kg): >2.4
- EFS activity ([12]; 20.8 mg/kg): High
- Median group response ([12]; 20.8 mg/kg): MCR
- Response activity ([12]; 20.8 mg/kg): High
- Tumor volume T/C ([12]; 20.8 mg/kg): 0.14
- Median RTV/hCD45 at end of study ([12]; 20.8 mg/kg): 0.0
- IC50 ([13]; read-out: Absolute IC50): 168 nM
- IC50 ([13]; read-out: Relative IC50): 58 nM
- Ymin ([13]; CHLA-25, minimum T/C): 30.1%
- IC50 ([14]; read-out: Absolute IC50): 132 nM
- IC50 ([14]; read-out: Relative IC50): 82 nM
- Ymin ([14]; CHLA-258, minimum T/C): 18.8%
- median Ymin, Ewing cell lines (Ewing sarcoma cell lines; median of Ewing panel): 11.4%
- IC50 (Ewing sarcoma cell lines; read-out: relative IC50 values, Ewing sarcoma cell lines): 58 nM
- IC50 ([15]; read-out: Absolute IC50): 102 nM
- IC50 ([15]; read-out: Relative IC50): 100 nM
- Ymin ([15]; TC-71, minimum T/C): 10.0%
- EFS T/C [16]: >1.7
- Median group response [16]: PD2 (if the TGD value >1.5, the mouse was considered PD2)
- Response activity [16]: Int
- Tumor volume T/C [16]: 0.31
- Median RTV/hCD45 at end of study ([16]; RTV): 2.1
